From ChEMBL document CHEMBL1828575, “Design, synthesis and antiproliferative activities of biarylolefins based on polyhydroxylated and carbohydrate scaffolds” (Eur J Med Chem, 2011)

How the values were obtained:
Type in all cases: functional
MOLT-4 = test: Antitumor activity against human MOLT4 cells after 48 hrs by SRB assay; settings: MOLT-4, 48 h; for CC50: read-out: pLC50 (the source's name) (converted)
Summary of the method: (§1)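 NCI60 panel in RPMI 1640 with 5% FBS and 2 mM L-glutamine. Cells were plated at 5000–40,000/well by doubling time, held 24 h, then time-zero plates were TCA-fixed. Five concentrations (10-fold or half-log dilutions of DMSO stocks) were applied for 48 h at 37 °C, 5% CO2. Cells were fixed with cold TCA (10% final adherent, 16% suspension) and stained with 0.4% SRB. Bound dye was dissolved in 10 mM Tris and read at 515 nm. GI50, TGI and LC50 were calculated per line.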

COLO 205 [1] = test: Cytotoxicity against human COLO205 cells assessed as cellular growth at 10 uM after 48 hrs by SRB assay
Summary of the method: (§2)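 NCI60 single-dose screen of cells in RPMI 1640 with 5% FBS and 2 mM L-glutamine, preincubated 24 h at 37 °C, 5% CO₂. Cells were then exposed 48 h to compound added from DMSO stock. TCA-fixed, stained with 0.4% SRB in 1% acetic acid, dye solubilised in 10 mM Tris base and read at 515 nm. Growth is given as percent of untreated control.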

SF-539 = test: Antitumor activity against human SF539 cells after 48 hrs by SRB assay; settings: SF-539, 48 h; for CC50: read-out: LC50 (the source's name)
Summary of the method: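 NCI60 panel cells grown in RPMI 1640 with 5% FBS and 2 mM L-glutamine, plated at 5000–40,000 cells/well and preincubated 24 h at 37 °C, 5% CO₂. Compound was added from DMSO at five concentrations, 10-fold or 1/2 log dilutions, then incubated 48 h.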

SF-295 = test: Antitumor activity against human SF295 cells after 48 hrs by SRB assay; settings: SF-295, 48 h; summary of the method: as §1
COLO 205 [2] = test: Antitumor activity against human COLO205 cells after 48 hrs by SRB assay; settings: COLO 205, 48 h; summary of the method: as §1
UACC-257 = test: Cytotoxicity against human UACC257 cells assessed as cellular growth at 10 uM after 48 hrs by SRB assay
Summary of the method: (§3)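 NCI-60 panel lines grown in RPMI 1640 with 5% FBS and 2 mM L-glutamine. Plated at 5000–40,000 cells/well and preincubated 24 h at 37 °C, 5% CO₂, with time-zero plates fixed in TCA. Compounds, dissolved in DMSO and diluted in medium, were applied for 48 h. Cells were TCA-fixed (10% final for adherent, 16% for suspension) and stained with 0.4% SRB in 1% acetic acid. Dye was solubilised in 10 mM Tris base and read at 515 nm; growth was expressed as a percentage of untreated control.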

SK-MEL-2 = test: Cytotoxicity against human SK-MEL-2 cells assessed as cellular growth at 10 uM after 48 hrs by SRB assay; summary of the method: as §3
TK-10 = test: Cytotoxicity against human TK10 cells assessed as cellular growth at 10 uM after 48 hrs by SRB assay; summary of the method: as §3
MCF7 [3] = test: Cytotoxicity against human MCF7 cells assessed as cellular growth at 10 uM after 48 hrs by SRB assay; summary of the method: as §3
SNB-19 = test: Cytotoxicity against human SNB19 cells assessed as cellular growth at 10 uM after 48 hrs by SRB assay; summary of the method: as §3
HCT-15 [4] = test: Antiproliferative activity against human HCT15 cells after 48 hrs by SRB assay; settings: HCT-15, 48 h
Summary of the method: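 NCI60 screen: cells grown in RPMI 1640 with 5% FBS and 2 mM L-glutamine, plated at 5000–40,000 cells/well by doubling time, preincubated 24 h at 37 °C with 5% CO2. Compounds were diluted from DMSO stocks and given for 48 h, at five concentrations for dose response. A time-zero plate was TCA-fixed. Cells were TCA-fixed, stained with 0.4% SRB and read at 515 nm, with growth expressed relative to untreated controls.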

HCT-15 [5] = test: Cytotoxicity against human HCT15 cells assessed as cellular growth at 10 uM after 48 hrs by SRB assay; summary of the method: as §2
HOP-62 = test: Antitumor activity against human HOP62 cells after 48 hrs by SRB assay; settings: HOP-62, 48 h; for CC50: read-out: LC50 (the source's name); summary of the method: as §1
OVCAR-3 = test: Antitumor activity against human OVCAR3 cells after 48 hrs by SRB assay; settings: OVCAR-3, 48 h; for CC50: read-out: LC50 (the source's name); summary of the method: as §1
IGROV-1 = test: Cytotoxicity against human IGROV1 cells assessed as cellular growth at 10 uM after 48 hrs by SRB assay; summary of the method: as §2
MDA-MB-231 = test: Cytotoxicity against human MDA-MB-231 cells assessed as cellular growth at 10 uM after 48 hrs by SRB assay; summary of the method: as §3
Malme-3M = test: Cytotoxicity against human MALME-3M cells assessed as cellular growth at 10 uM after 48 hrs by SRB assay; summary of the method: as §3
786-0 = test: Cytotoxicity against human 786-0 cells assessed as cellular growth at 10 uM after 48 hrs by SRB assay; summary of the method: as §2
NCI-H522 = test: Cytotoxicity against human NCI-H522 cells assessed as cellular growth at 10 uM after 48 hrs by SRB assay; summary of the method: as §3
MCF7 [6] = test: Antitumor activity against human MCF7 cells after 48 hrs by SRB assay; settings: MCF7, 48 h; summary of the method: as §1
NCI-H226 = test: Antitumor activity against human NCI-H226 cells after 48 hrs by SRB assay; settings: NCI-H226, 48 h; summary of the method: as §1
SK-MEL-5 = test: Cytotoxicity against human SK-MEL-5 cells assessed as cellular growth at 10 uM after 48 hrs by SRB assay; summary of the method: as §3
T47D = test: Cytotoxicity against human T47D cells assessed as cellular growth at 10 uM after 48 hrs by SRB assay; summary of the method: as §3
[7] = read-out: LC50 (the source's name)
[8] = read-out: pLC50 (the source's name) (converted)

COc1cc(/C(=C2\O[C@@H]([C@H]3COC(C)(C)O3)[C@H]3OC(C)(C)O[C@@H]23)c2ccc3ccccc3c2)cc(OC)c1OC
LC50 (concentration killing 50% of cells) (MOLT-4): > 100 µM | GI50 (MOLT-4; read-out: GI50): > 100 µM | TGI (MOLT-4; read-out: TGI): > 100 µM | GI50 (MOLT-4; read-out: pGI50 (converted)): 100 µM | CC50 (MOLT-4): > 100 µM | TGI (MOLT-4; read-out: pTGI): > 100 µM | Activity (COLO 205 [1]): 66.91% | GI50 (SF-539): 14.3 µM | TGI (SF-539): 79 µM | CC50 (SF-539): > 100 µM | GI50 (SF-295; read-out: GI50): 6.92 µM | CC50 (SF-295; [7]): > 100 µM | TGI (SF-295; read-out: TGI): 52.1 µM | GI50 (SF-295; read-out: pGI50 (converted)): 6.92 µM | CC50 (SF-295; [8]): > 100 µM | TGI (SF-295; read-out: pTGI (converted)): 52.5 µM | GI50 (COLO 205 [2]; read-out: GI50): 6.97 µM | CC50 (COLO 205 [2]; [7]): > 100 µM | TGI (COLO 205 [2]; read-out: TGI): > 100 µM | GI50 (COLO 205 [2]; read-out: pGI50 (converted)): 6.92 µM | CC50 (COLO 205 [2]; [8]): > 100 µM | TGI (COLO 205 [2]; read-out: pTGI (converted)): > 100 µM | Activity (UACC-257): 45.86% | Activity (SK-MEL-2): -49.67% | Activity (TK-10): 22.74% | Activity (MCF7 [3]): 22.8% | Activity (SNB-19): 29% | CC50 (HCT-15 [4]; [7]): > 100 µM | CC50 (HCT-15 [4]; [8]): > 100 µM | Activity (HCT-15 [5]): 59.71% | GI50 (HOP-62): 9.78 µM | TGI (HOP-62): 31.4 µM | CC50 (HOP-62): 99.8 µM | GI50 (OVCAR-3): 2.39 µM | TGI (OVCAR-3): 5.67 µM | CC50 (OVCAR-3): 21.7 µM | Activity (IGROV-1): -21.44% | Activity (MDA-MB-231): 13.6% | Activity (Malme-3M): -25.39% | Activity (786-0): -1.42% | Activity (NCI-H522): 8.05% | GI50 (MCF7 [6]; read-out: GI50): 3.69 µM | CC50 (MCF7 [6]; [7]): > 100 µM | TGI (MCF7 [6]; read-out: TGI): 14.4 µM | GI50 (MCF7 [6]; read-out: pGI50 (converted)): 3.63 µM | CC50 (MCF7 [6]; [8]): > 100 µM | TGI (MCF7 [6]; read-out: pTGI (converted)): 14.5 µM | GI50 (NCI-H226; read-out: GI50): 3.49 µM | CC50 (NCI-H226; [7]): > 100 µM | TGI (NCI-H226; read-out: TGI): 60 µM | GI50 (NCI-H226; read-out: pGI50 (converted)): 3.47 µM | CC50 (NCI-H226; [8]): > 100 µM | TGI (NCI-H226; read-out: pTGI (converted)): 60.3 µM | Activity (SK-MEL-5): 38.25%

COc1ccc(/C(=C2/O[C@@H]([C@H]3COC(C)(C)O3)[C@H]3OC(C)(C)O[C@@H]23)c2cc(OC)c(OC)c(OC)c2)cc1O
LC50 (concentration killing 50% of cells) (MOLT-4): > 100 µM | GI50 (MOLT-4; read-out: GI50): 6.93 µM | TGI (MOLT-4; read-out: TGI): > 100 µM | GI50 (MOLT-4; read-out: pGI50 (converted)): 6.92 µM | CC50 (MOLT-4): > 100 µM | TGI (MOLT-4; read-out: pTGI): > 100 µM | Activity (COLO 205 [1]): 120.76% | GI50 (SF-539): 2.59 µM | TGI (SF-539): 6.63 µM | CC50 (SF-539): > 100 µM | GI50 (SF-295; read-out: GI50): 7 µM | CC50 (SF-295; [7]): > 100 µM | TGI (SF-295; read-out: TGI): 37.3 µM | GI50 (SF-295; read-out: pGI50 (converted)): 6.92 µM | CC50 (SF-295; [8]): > 100 µM | TGI (SF-295; read-out: pTGI (converted)): 23.4 µM | CC50 (COLO 205 [2]; [7]): > 100 µM | TGI (COLO 205 [2]; read-out: TGI): > 100 µM | GI50 (COLO 205 [2]; read-out: pGI50 (converted)): 17.8 µM | CC50 (COLO 205 [2]; [8]): > 100 µM | TGI (COLO 205 [2]; read-out: pTGI (converted)): > 100 µM | Activity (UACC-257): 107.04% | Activity (SK-MEL-2): 103.26% | Activity (TK-10): 109.18% | Activity (SNB-19): 47.41% | Activity (HCT-15 [5]): 26.94% | GI50 (HOP-62): 5.93 µM | TGI (HOP-62): 25.5 µM | CC50 (HOP-62): 96.8 µM | GI50 (OVCAR-3): 2.38 µM | TGI (OVCAR-3): 5.34 µM | CC50 (OVCAR-3): 22.9 µM | Activity (T47D): 120.98% | Activity (MDA-MB-231): 43.9% | Activity (786-0): 100.71% | Activity (NCI-H522): 43.38% | GI50 (MCF7 [6]; read-out: GI50): 3.76 µM | CC50 (MCF7 [6]; [7]): > 100 µM | TGI (MCF7 [6]; read-out: TGI): > 100 µM | GI50 (MCF7 [6]; read-out: pGI50 (converted)): 3.8 µM | CC50 (MCF7 [6]; [8]): > 100 µM | TGI (MCF7 [6]; read-out: pTGI (converted)): > 100 µM | GI50 (NCI-H226; read-out: GI50): 2.59 µM | CC50 (NCI-H226; [7]): > 100 µM | TGI (NCI-H226; read-out: TGI): > 100 µM | GI50 (NCI-H226; read-out: pGI50 (converted)): 25.7 µM | CC50 (NCI-H226; [8]): > 100 µM | TGI (NCI-H226; read-out: pTGI (converted)): > 100 µM | Activity (SK-MEL-5): 59.59%
